Here are results for one compound from ChEMBL document CHEMBL5344432, “Identification of a Dual Autophagy and REV-ERB Inhibitor with in Vivo Anticancer Efficacy” (J Med Chem, 2024).

In series [1] the test system is BT-474. As to the kind of experiment: Cytotoxicity against human BT-474 cells. Format: functional. Put shortly:
(§1)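 BT-474 breast cancer cells and nontumorigenic HMECs treated 48 h with concentrations up to 30 μM. CC50 derived from concentration–response viability plots. Values >30 μM assigned when viability fell by less than 50% of vehicle at 30 μM. Mean ± SEM, n ≥ 3.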

Series [2] in a line: Cytotoxicity against HMECs. Format: toxicity, cell-based, HMEC. Particulars: human, HMEC cells. Put shortly: as §1
Series [3] can be described thus: Aqueous kinetic solubility of the compound in PBS at pH 7.4 at 250 uM incubated for 24 hrs by UPLC/MS analysis. In kind it is physicochemical. Particulars: read-out: Kinetic_solubility. Put shortly:
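Kinetic solubility measured in phosphate-buffered saline, pH 7.4. Mean of at least two independent experiments, each run in two technical replicates.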

The nature of series [4]: Metabolic stability in mouse liver microsomes assessed as parent compound remaining preincubated for 15 mins followed by NADPH addition and measured after 1 hr by LC-MS/MS analysis. Format: ADME, Microsome. Particulars: time 75 min, read-out: Stability. Put shortly:
(§2)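 Microsomal stability assessed in mouse, human, rat or dog liver microsomes with NADPH cofactor. Half-life and percent parent remaining at 60 and 120 min reported. Mean of at least two independent experiments, each in two technical replicates.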
On the technique in general: Liver microsomes are vesicles of endoplasmic reticulum, rich in cytochrome P450 enzymes.

Series [5] is described as follows: Metabolic stability in mouse liver microsomes assessed as parent compound remaining preincubated for 15 mins followed by NADPH addition and measured after 2 hrs by LC-MS/MS analysis. Format: ADME, Microsome. The conditions noted are these: time 135 min, read-out: Stability. In a few lines:
as §2

Series [6] can be described thus: Metabolic stability in human liver microsomes assessed as half life preincubated for 15 mins followed by NADPH addition and measured after 1 to 2 hrs by LC-MS/MS analysis. Particulars: liver microsomes, time 75-135 min. In kind it is ADME, Microsome. Put shortly: as §2
Series [7] can be described thus: Metabolic stability in human liver microsomes assessed as parent compound remaining preincubated for 15 mins followed by NADPH addition and measured after 1 hr by LC-MS/MS analysis. In kind it is ADME, Microsome. Particulars: time 75 min, read-out: Stability. In a few lines:
as §2

Series [8] can be described thus: Metabolic stability in human liver microsomes assessed as parent compound remaining preincubated for 15 mins followed by NADPH addition and measured after 2 hrs by LC-MS/MS analysis. Format: ADME, Microsome. Particulars: time 135 min, read-out: Stability. Put shortly: as §2
Series [9] in a line: Metabolic stability in mouse liver microsomes assessed as half life preincubated for 15 mins followed by UDPGA addition and measured after 2 hrs by LC-MS/MS analysis. In kind it is ADME, Microsome. Particulars: time 135 min. Put shortly: (§3)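 Mouse and human liver microsomes incubated with UDPGA cofactor. Half-life and percent parent remaining at 120 min reported. Mean of at least two independent experiments, each in two technical replicates.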

Series [10] can be described thus: Metabolic stability in human liver microsomes assessed as parent compound remaining preincubated for 15 mins followed by UDPGA addition and measured after 2 hrs by LC-MS/MS analysis. Format: ADME, Microsome. The conditions noted are these: time 135 min, read-out: Stability. Put shortly: as §3
Series [11] is described as follows: Metabolic stability in rat liver microsomes assessed as half life preincubated for 15 mins followed by NADPH addition and measured after 1 to 2 hrs by LC-MS/MS analysis. In kind it is ADME, Microsome. Particulars: microsomes, time 75-135 min. Put shortly: as §2
A short description of series [12]: Metabolic stability in dog liver microsomes assessed as half life preincubated for 15 mins followed by NADPH addition and measured after 1 to 2 hrs by LC-MS/MS analysis. Format: ADME, Canis lupus familiaris, Microsome. The conditions noted are these: microsomes, time 75-135 min. In a few lines: as §2
Series [13] concerns MDA-MB-231. In words: Cytotoxicity against human MDA-MB-231 cells. In kind it is functional. Put shortly: (§4)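 Human cancer lines (A375, MDA-MB-231, OMM-1, UPMM-2, CAPAN-2, HepG2, HT-29, HCT116) treated up to 30 μM. CC50 derived from concentration–response viability plots. Mean ± SEM, n ≥ 6. Two-tailed unpaired t test used between compounds.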
The subject of series [14] is A-375. In words: Cytotoxicity against human A-375 cells. Format: functional. In a few lines:
as §4

Series [15] in a line: Cytotoxicity against human OMM-1 cells. Format: functional. Put shortly: as §4
Series [16] in a line: Cytotoxicity against human UPMM-2 cells. Format: functional. Put shortly: as §4
In series [17] the test system is Capan-2. In words: Cytotoxicity against human Capan-2 cells. Format: functional. In a few lines: as §4
In series [18] the test system is HepG2. In words: Cytotoxicity against human HepG2 cells. In kind it is functional. In a few lines:
as §4

In series [19] the test system is HT-29. In words: Cytotoxicity against human HT-29 cells. In kind it is functional. Put shortly: as §4
Series [20] relates to HCT-116. In words: Cytotoxicity against human HCT-116 cells. In kind it is functional. In a few lines: as §4
Series [21] in a line: Inhibition of REV-ERBbeta (unknown origin) transcription expressed in HEK293 cells incubated for 24 hrs by gaussia luciferase based assay. Format: cell-based. Particulars: Homo sapiens, HEK293, 24 h. Put shortly: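 HEK-293 cells cotransfected with REV-ERBβ and a luciferase reporter driven by two repeats of a REV-ERB response element (RevRE) consensus, then treated across a concentration range. Luciferase activity is expressed as fold of DMSO vehicle, mean ± SEM, n = 6, and EC50 is taken from the concentration-response curve. A parallel reporter carrying a mutated RevRE served as a specificity control.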

In series [22] the test system is A375 (human). In words: Inhibition of autophagy in human A375 cells expressing EGFP-LC3B assessed as increase in LC3-II protein level at 2.5 uM after 24 hrs by immunoblotting analysis.
The nature of series [23]: Metabolic stability in mouse liver microsomes assessed as half-life preincubated for 15 mins followed by UDPGA addition and measured after 2 hrs by LC-MS/MS analysis.
Series [24] concerns A375 (human). In words: Inhibition of autophagy in human A375 cells expressing EGFP-LC3B assessed as accumulation of autophagosome after 24 hrs by Hoechst 33342 staining based fluorescent microscopy analysis. The conditions noted are these: dose 1.25-5 µM.

SMILES strings stand for the structures. ≈ marks a conversion by molar mass, not a printed value. Calls of active or inactive are those of the source.

The CC50 is the concentration giving 50% cytotoxicity. A higher CC50 goes with lower toxicity to the cells. For orientation: half-life means the time needed for the level to fall by half in the phase considered. By EC50 is commonly meant the concentration that produces a half-maximal response. Low readings indicate a more potent agent, high ones a less potent agent. As to `CN1CCC(Cc2cccc(CNC3(c4ccc(F)cc4)CCCC3)c2)CC1`, the CC50 is 5.93 µM in [1]; greater than 30 µM in series [2]; 7.42 µM in series [13]; 5.67 µM in series [14]; 2.28 µM in series [15]; 1.91 µM in [16]. Besides, the 50% cytotoxic concentration (CC50) in [17] was greater than 30 µM; in series [18], 2.8 µM; in series [19], 18.9 µM; in series [20], 13.5 µM. In series [3], the solubility kinetic at 24 h, 250 µM was found to be 235 µM (≈ 89.4 µg/mL). Also, the remaining at 1 h came to 66% in [4] and 79% in series [7]. For the same compound, the remaining at 2 h was 39% in series [5], 50% in series [8] and greater than 95% in series [10]. Moreover, the half-life in series [6] and in [9] was greater than 2 h throughout. Moreover, the results for the t1/2 in [11] and in series [12] were 0.733 h and 0.933 h, respectively. In [21], this compound returned a concentration giving a half-maximal response (EC50) of 3.78 µM. Also, in series [22], the inhibition entry was “Active”. In addition, in series [23], the t1/2 at 2 h is greater than 2 h. For the same compound, the inhibition entry in [24] was “Dose-Dependent Effect”.
